In paper PMC9099118 (Clinical and Translational Science, 2022):
“Also recorded” adds a separate entry of the source.

Key:
[1] = Phase I plasma pharmacokinetics after single; type: in vivo, human; conditions: for Cmax: plasma; for T max: median; for AR (Cmin): Cmin Day 14/Cmin Day 1, mean; for Cmax, Day 1 / Cmin, Day 1: first dose; for AUCtau, Day14 / Cmax, Day 14 / Cmin, Day 14: steady-state
Procedure, shortened: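 Randomized, placebo-controlled, blinded study in healthy adults aged 18–65. Part A gave single inhaled doses of 0.15–15 mg; Part B gave 1, 3 or 10 mg q.d. or 15 mg b.i.d. for 14 days via a capsule dry-powder inhaler, each dose over 15 (±5) min. Serial plasma samples were taken from pre-dose to Day 15 (Part A) or Day 42 (Part B). Drug was assayed by HPLC-MS/MS (LLOQ 10 pg/mL). Accumulation ratio = Cmin Day 14/Cmin Day 1.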

[2] = Scintigraphy study: plasma PK and safety; type: in vivo, human; conditions: single 1 mg radiolabeled dose
[3] = test system: fractional exhaled nitric oxide (FeNO); conditions: patients with mild asthma, inhaled; cited from earlier work
[4] = test system: rat model of asthma; conditions: inhalation dosing; cited from earlier work
[5] = Phase I safety: laboratory tests; type: in vivo, human
Procedure, shortened: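 Healthy volunteers in single- and multiple-ascending inhaled-dose cohorts, randomized against placebo and blinded to investigator and subject. All dosed subjects were analysed. Change from baseline was assessed in vital signs, 12-lead ECG, spirometry and laboratory tests. Lab monitoring for JAK-related toxicity covered reticulocyte counts, lymphocyte subsets and fasting lipids.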

[6] = type: in vivo, human
Procedure, shortened: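 Open-label single-dose study in 12 healthy volunteers. Each inhaled 1 mg test compound, with 99mTc surface-associated with the powder and blended with lactose, from a capsule dry-powder inhaler (60 L/min at 4 kPa). 81mKr ventilation and 57Co transmission scans were taken before dosing. Counts were corrected for decay, background and attenuation. Lung deposition was expressed as % of emitted dose (sum of lung, oropharynx, mouthwash, stomach and exhalation filter counts). Device and capsule residue was expressed as % of loaded dose. PI (outer/inner ratio) and sC/P were normalized to 81mKr.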

[7] = biological target: JAK1; conditions: cited from earlier work
[8] = Part A SAD, range across dose levels

CN(CCC#N)C1CCN(C(=O)Cn2cc(NC(=O)c3cnn4cccnc34)c(-c3cc(Cl)ccc3OC(F)F)n2)CC1 [GDC‐0214]
Cmax ([1]; Part A SAD, 0.15 mg single inhaled dose, mean): 70.2 pg/mL
T max ([1]; Part A SAD, 0.15 mg): 17 min
Cmax ([1]; Part A SAD, 0.5 mg single inhaled dose, mean): 301 pg/mL
AUCinf ([1]; Part A SAD, 0.5 mg, mean): 2.458 ng·h/mL
CL/F ([1]; Part A SAD, 0.5 mg, mean): 227 L/h
T 1/2 ([1]; Part A SAD, 0.5 mg, mean): 37.3 h
Vz/F ([1]; Part A SAD, 0.5 mg, mean): 12264 L
T max ([1]; Part A SAD, 0.5 mg): 16 min
Cmax ([1]; Part A SAD, 1.5 mg single inhaled dose, mean): 763 pg/mL
AUCinf ([1]; Part A SAD, 1.5 mg, mean): 7.32 ng·h/mL
CL/F ([1]; Part A SAD, 1.5 mg, mean): 220 L/h
T 1/2 ([1]; Part A SAD, 1.5 mg, mean): 38.7 h
Vz/F ([1]; Part A SAD, 1.5 mg, mean): 12620 L
T max ([1]; Part A SAD, 1.5 mg): 31 min
Cmax ([1]; Part A SAD, 5 mg single inhaled dose, mean): 2883 pg/mL
AUCinf ([1]; Part A SAD, 5 mg, mean): 34.727 ng·h/mL
CL/F ([1]; Part A SAD, 5 mg, mean): 149 L/h
T 1/2 ([1]; Part A SAD, 5 mg, mean): 36.5 h
Vz/F ([1]; Part A SAD, 5 mg, mean): 7744 L
T max ([1]; Part A SAD, 5 mg): 27.5 min
Cmax ([1]; Part A SAD, 15 mg single inhaled dose, mean): 7270 pg/mL
AUCinf ([1]; Part A SAD, 15 mg, mean): 96.038 ng·h/mL
CL/F ([1]; Part A SAD, 15 mg, mean): 158 L/h
T 1/2 ([1]; Part A SAD, 15 mg, mean): 39.7 h
Vz/F ([1]; Part A SAD, 15 mg, mean): 9116 L
T max ([1]; Part A SAD, 15 mg): 30 min
dose proportionality of mean Cmax and AUC0-inf ([1]; Part A SAD, across cohorts): approximately dose‐proportional
mean CL/F [1, 8]: 149 to 227 L/h
mean apparent volume of distribution (Vz/F) [1, 8]: 7740–12,600 L
t 1/2 ([1]; Part B MAD, 1 mg q.d. for 14 days, mean): 38.5 h
AR (Cmin) ([1]; Part B MAD, 1 mg q.d.): 3.0
Cmax, Day 1 ([1]; Part B MAD, 1 mg q.d., mean): 581 pg/mL
Cmin, Day 1 ([1]; Part B MAD, 1 mg q.d., mean): 59.4 pg/mL
AUCtau, Day1 ([1]; Part B MAD, 1 mg q.d., mean): 2910 pg·h/mL
AUCtau, Day14 ([1]; Part B MAD, 1 mg q.d., mean): 5969 pg·h/mL
Cmax, Day 14 ([1]; Part B MAD, 1 mg q.d., mean): 810 pg/mL
Cmin, Day 14 ([1]; Part B MAD, 1 mg q.d., mean): 167 pg/mL
t 1/2 ([1]; Part B MAD, 3 mg q.d. for 14 days, mean (N 5)): 32.0 h
AR (Cmin) ([1]; Part B MAD, 3 mg q.d.): 2.79
Cmax, Day 1 ([1]; Part B MAD, 3 mg q.d., mean): 1510 pg/mL
Cmin, Day 1 ([1]; Part B MAD, 3 mg q.d., mean): 164 pg/mL
AUCtau, Day1 ([1]; Part B MAD, 3 mg q.d., mean): 8080 pg·h/mL
AUCtau, Day14 ([1]; Part B MAD, 3 mg q.d., mean): 15,794 pg.h/mL
Cmax, Day 14 ([1]; Part B MAD, 3 mg q.d., mean): 2115 pg/mL
Cmin, Day 14 ([1]; Part B MAD, 3 mg q.d., mean): 450 pg/mL
t 1/2 ([1]; Part B MAD, 10 mg q.d. for 14 days, mean): 40.8 h
AR (Cmin) ([1]; Part B MAD, 10 mg q.d.): 3.47
Cmax, Day 1 ([1]; Part B MAD, 10 mg q.d., mean): 3770 pg/mL
Cmin, Day 1 ([1]; Part B MAD, 10 mg q.d., mean): 517 pg/mL
AUCtau, Day1 ([1]; Part B MAD, 10 mg q.d., mean): 21,300 pg.h/mL
AUCtau, Day14 ([1]; Part B MAD, 10 mg q.d., mean): 52,824 pg.h/mL
Cmax, Day 14 ([1]; Part B MAD, 10 mg q.d., mean): 5982 pg/mL
Cmin, Day 14 ([1]; Part B MAD, 10 mg q.d., mean): 1780 pg/mL
t 1/2 ([1]; Part B MAD, 15 mg b.i.d. for 14 days, mean): 56.9 h
AR (Cmin) ([1]; Part B MAD, 15 mg b.i.d.): 2.49
Cmax, Day 1 ([1]; Part B MAD, 15 mg b.i.d., mean): 6080 pg/mL
Cmin, Day 1 ([1]; Part B MAD, 15 mg b.i.d., mean): 2090 pg/mL
AUCtau, Day1 ([1]; Part B MAD, 15 mg b.i.d., mean): 39,500 pg.h/mL
AUCtau, Day14 ([1]; Part B MAD, 15 mg b.i.d., mean): 79,907 pg.h/mL
Cmax, Day 14 ([1]; Part B MAD, 15 mg b.i.d., mean): 12,423 pg/mL
Cmin, Day 14 ([1]; Part B MAD, 15 mg b.i.d., mean): 5260 pg/mL
dose proportionality of Cmax and AUCtau ([1]; Part B MAD, across the three q.d. cohorts): approximately dose‐proportional
steady-state concentrations achieved by ([1]; Part B MAD, q.d. or b.i.d. dosing): ≤ 6 days
time of peak plasma concentrations post-dose ([1]; after inhalation, across cohorts): 15 to 30 min
tolerability [2]: well tolerated
fractional exhaled nitric oxide (FeNO) [3]: reduced; also recorded: dose‐dependent decreases
eosinophil recruitment [4]: suppressed
changes in laboratory parameters, ECGs, or vital signs ([5]; Parts A and B): no clinically relevant changes
changes in CD4T cells, CD8T cells, or B cells ([5]; compared to placebo, GDC-0214-treated cohorts): no significant changes
changes from baseline in levels of NK cells, reticulocytes, or low-density lipoprotein cholesterol ([5]; indicators of systemic effects of JAK1 inhibition): no significant changes
mean emitted dose ([6]; capsule emptying, of loaded dose, 1 mg capsule): approximately 81%
calculated mean dose deposited in the lungs ([6]; from a single capsule (1 mg)): approximately 0.41 mg
Regional airway deposition ratio, PI (penetration index) ([6]; normalized for 81mKr gas distribution, mean (CV%), listed as radiolabeled GDC‐0214): 0.76 (30.47%)
% Emitted dose, Exhaled ([6]; single inhaled 1 mg radiolabeled dose, after the breath-hold, mean): 0.74%
plasma protein binding-corrected cellular 50% inhibitory concentration of JAK1 [7]: 97,000 pg/mL
